Source: ChEMBL document CHEMBL1782018, “Novel 3alpha-methoxyserrat-14-en-21beta-ol (PJ-1) and 3beta-methoxyserrat-14-en-21beta-ol (PJ-2)-curcumin, kojic acid, quercetin, and baicalein conjugates as HIV agents” (Bioorg Med Chem, 2009)
≈ marks a conversion by molar mass, not a printed value.

How the values were obtained:
[1] = Cytotoxicity against […] human C8166-CCR5 cells assessed as decrease in cell viability by cell associated dehydrogenase activity assay; format: cell-based
In short: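 C8166-CCR5 human CD4+ T cells, grown in RPMI 1640 with 10% FBS and antibiotics, seeded at 3 × 10^4 cells per well with compound across a concentration series. Incubated at 37 °C for 72 h. Viability read by cell-associated dehydrogenase activity (CCK-8). Run in duplicate or triplicate. CC50 is the 50% cytostatic concentration.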

[2] = test system: Human immunodeficiency virus 1; assay: Antiviral activity against HIV1 NL4-3 infected human C8166-CCR5 cells assessed as decrease in virus-induced cytopathicity after 72 hrs by cell associated dehydrogenase activity assay; format: functional, organism-based; settings: Human immunodeficiency virus 1, NL4-3, C8166-CCR5, 72 h
[3] = Selectivity index, ratio of CC50 for human C8166-CCR5 cells to EC50 for HIV1 NL4-3; format: toxicity, cell-based; settings: read-out: Ratio CC50/EC50
In short: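 SI = CC50/EC50. CC50 is from the 72 h CCK-8 viability assay in uninfected C8166-CCR5 cells. EC50 is from supernatant RT activity four days after HIV-1 NL43 infection of the same cells.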

Protease = Protease (Human immunodeficiency virus 1, UniProt Q9YQ12); assay: Inhibition of HIV1 protease activity
[4] = biological target: Human immunodeficiency virus type 1 reverse transcriptase (Human immunodeficiency virus 1, UniProt Q72547); assay: Antiviral activity against HIV1 Reverse transcriptase activity
In short: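 C8166-CCR5 human CD4+ T cells (3 × 10^4) in RPMI 1640 with 10% FBS were mixed with compound and infected with HIV-1 NL43 inoculum normalized to 1 × 10^5 cpm RT activity, then held at 37 °C. Four days after infection, supernatant RT activity was read with poly(A) template, oligo(dT) primer and [32P]TTP. Run in duplicate or triplicate. EC50 reported.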

[5] = test system: Human immunodeficiency virus 1; assay: Antiviral activity against HIV1 3B infected human CCR5 cells assessed as decrease in viral syncytium formation; format: functional, organism-based; settings: Human immunodeficiency virus 1, 3B
[6] = Selectivity index, ratio of CD50 for human MT4 cells to ID50 for HIV1; format: toxicity, cell-based; settings: read-out: Selectivity Index

Sequence of Protease (Q9YQ12 whole entry): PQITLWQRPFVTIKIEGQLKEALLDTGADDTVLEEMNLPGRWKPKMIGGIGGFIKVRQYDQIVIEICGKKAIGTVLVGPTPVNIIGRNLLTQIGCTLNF

| SMILES | EC50 [2] | IC50 (Protease) | CC50 [1] | selectivity ratio [3] | further results |
| --- | --- | --- | --- | --- | --- |
| CC1(C)[C@H](O)CC[C@]2(C)C3=CC[C@@]4(C)[C@@H]5C[C@](C)(COC(=O)c6ccccc6)CC[C@]5(C)CC[C@]4(C)C3=CC[C@@H]12 | – | – | – | – | IC50 [4]: 4.04 µM |
| COc1cc(/C=C/C(=O)O[C@H]2CC[C@]34C[C@]35CC[C@]3(C)[C@@H]([C@H](C)CCC=C(C)C)CC[C@@]3(C)[C@@H]5CC[C@H]4C2(C)C)ccc1O [GAMMA ORYZANOL] | – | – | – | – | IC50 [4]: 3.65 µM |
| C=C(C)[C@@H]1CC[C@]2(C(=O)O)CC[C@]3(C)[C@H](CC[C@@H]4[C@@]5(C)CC[C@H](O)C(C)(C)[C@@H]5CC[C@]43C)[C@@H]12 [BETULINIC ACID GLUTARYL HEMI ESTER] | – | 4 µM | – | – | – |
| C=C(CC[C@@H](C)[C@H]1CC[C@@]2(C)[C@@H]3CC[C@H]4C(C)(C)[C@@H](OC(=O)/C=C/c5ccc(O)c(OC)c5)CC[C@@]45C[C@@]35CC[C@]12C)C(C)C | – | – | – | – | IC50 [4]: 3.08 µM |
| C[C@H]1[C@H](C)CC[C@]2(C(=O)O)CC[C@]3(C)C(=CC[C@@H]4[C@@]5(C)CC[C@H](O)C(C)(C)[C@@H]5CC[C@]43C)[C@H]12 [URSOLIC ACID HYDROGEN MALONATE] | – | 6 µM | – | – | – |
| CO[C@H]1CC[C@]2(C)[C@H](CC[C@@]3(C)CC4=CC[C@@H]5C(C)(C)[C@H](OC(=O)CCC(=O)Oc6coc(CO)cc6=O)CC[C@@]5(C)[C@@H]4CC[C@@H]32)C1(C)C | 6.75 µg/mL (≈ 9.91 µM) | – | > 100 µg/mL | 86.8 | – |
| C=C(C)[C@@H]1CC[C@]2(C)CC[C@]3(C)[C@H](CC[C@@H]4[C@@]5(C)CCC(=O)C(C)(C)[C@@H]5CC[C@]43C)[C@@H]12 [LUPENONE] | – | – | – | – | IC50 [4]: 4.94 µM |
| CC1=C[C@@H]([C@H](O)[C@H](C)[C@@H]2C[C@@H](O)[C@@]3(O)[C@@H]4CC[C@@H]5C(C)(C)O[C@@H]6CC(=O)O[C@@]56C[C@]4(O)CC[C@@]23C)OC1=O [MICRANDILACTONE C] | – | – | > 200 µg/mL | – | EC50 [5]: 7710 µg/mL (≈ 14400 µM) |
| CC1(C)[C@@H](O)CC[C@]2(C)[C@H]3C(=O)C=C4[C@@H]5C[C@@](C)(C(=O)O)CC[C@]5(C)CC[C@@]4(C)[C@]3(C)CC[C@@H]12 [ENOXOLONE] | – | – | – | – | selectivity ratio [6]: 9.6 |
| C=C(C)[C@@H]1CC[C@]2(COC(C)=O)CC[C@]3(C)[C@H](CC[C@@H]4[C@@]5(C)CC[C@H](OC(C)=O)C(C)(C)[C@@H]5CC[C@]43C)[C@@H]12 [BETULIN DIACETATE] | – | – | – | – | IC50 [4]: 2.66 µM |
| CC1(C)CC[C@]2(C(=O)NCCCCCC(=O)O)CC[C@]3(C)C(=CC[C@@H]4[C@@]5(C)CC[C@H](OC(=O)CCCCC(=O)O)C(C)(C)[C@@H]5CC[C@]43C)[C@@H]2C1 | – | 1.7 µM | – | – | – |
| CC1(C)CC[C@]2(C(=O)NCCCCCC(=O)O)CC[C@]3(C)C(=CC[C@@H]4[C@@]5(C)CC[C@H](O)C(C)(C)[C@@H]5CC[C@]43C)[C@@H]2C1 | – | 1.7 µM | – | – | – |

The next lines start with results.

| EC50 [2] | IC50 (Protease) | SMILES | CC50 [1] | selectivity ratio [3] | further results |
| --- | --- | --- | --- | --- | --- |
| 21.4 µg/mL (≈ 26.5 µM) | – | CO[C@@H]1CC[C@]2(C)[C@H](CC[C@@]3(C)CC4=CC[C@@H]5C(C)(C)[C@H](OC(=O)CCC(=O)Oc6c(O)cc7oc(-c8ccccc8)cc(=O)c7c6O)CC[C@@]5(C)[C@@H]4CC[C@@H]32)C1(C)C | > 100 µg/mL | 4.9 | – |
| – | 8 µM | C[C@H]1[C@H](C)CC[C@]2(C(=O)O)CC[C@]3(C)C(=CC[C@@H]4[C@@]5(C)CC[C@H](O)C(C)(C)[C@@H]5CC[C@]43C)[C@H]12 [URSOLIC ACID] | – | – | – |
| 26.6 µg/mL (≈ 31.6 µM) | – | CO[C@@H]1CC[C@]2(C)[C@H](CC[C@@]3(C)CC4=CC[C@@H]5C(C)(C)[C@H](OC(=O)CCC(=O)Oc6cc(-c7oc8cc(O)cc(O)c8c(=O)c7O)ccc6O)CC[C@@]5(C)[C@@H]4CC[C@@H]32)C1(C)C | > 100 µg/mL | 4.8 | – |
| 5.94 µg/mL (≈ 4.87 µM) | – | CO[C@H]1CC[C@]2(C)[C@H](CC[C@@]3(C)CC4=CC[C@@H]5C(C)(C)[C@H](OC(=O)CCC(=O)OCc6cc(=O)c(OC(=O)CCC(=O)O[C@@H]7CC[C@@]8(C)[C@@H]9CC[C@H]%10[C@@](C)(CC[C@@H]%11C(C)(C)[C@@H](OC)CC[C@]%11%10C)CC9=CC[C@@H]8C7(C)C)co6)CC[C@@]5(C)[C@@H]4CC[C@@H]32)C1(C)C | > 100 µg/mL | > 5000 | – |
| – | 8 µM | CC1(C)CC[C@]2(C(=O)O)CC[C@]3(C)C(=CC[C@@H]4[C@@]5(C)CC[C@H](O)C(C)(C)[C@@H]5CC[C@]43C)[C@@H]2C1 [OLEANOLIC_ACID] | – | – | – |
| – | 4 µM | C[C@H]1[C@H](C)CC[C@]2(C(=O)O)CC[C@]3(C)C(=CC[C@@H]4[C@@]5(C)CC[C@H](O)C(C)(C)[C@@H]5CC[C@]43C)[C@H]12 [URSOLIC ACID GLUTARYL HEMI ESTER] | – | – | – |
| 55.4 µg/mL (≈ 68.4 µM) | – | CO[C@H]1CC[C@]2(C)[C@H](CC[C@@]3(C)CC4=CC[C@@H]5C(C)(C)[C@H](OC(=O)CCC(=O)Oc6c(O)cc7oc(-c8ccccc8)cc(=O)c7c6O)CC[C@@]5(C)[C@@H]4CC[C@@H]32)C1(C)C | > 100 µg/mL | 2.3 | – |
| > 100 µg/mL | – | CO[C@@H]1CC[C@]2(C)[C@H](CC[C@@]3(C)CC4=CC[C@@H]5C(C)(C)[C@H](O)CC[C@@]5(C)[C@@H]4CC[C@@H]32)C1(C)C | > 100 µg/mL | – | – |
| 4.13 µg/mL (≈ 6.07 µM) | – | CO[C@@H]1CC[C@]2(C)[C@H](CC[C@@]3(C)CC4=CC[C@@H]5C(C)(C)[C@H](OC(=O)CCC(=O)Oc6coc(CO)cc6=O)CC[C@@]5(C)[C@@H]4CC[C@@H]32)C1(C)C | 22.2 µg/mL (≈ 32.6 µM) | 5.4 | – |
| 0.12 µg/mL (≈ 0.0984 µM) | – | CO[C@@H]1CC[C@]2(C)[C@H](CC[C@@]3(C)CC4=CC[C@@H]5C(C)(C)[C@H](OC(=O)CCC(=O)OCc6cc(=O)c(OC(=O)CCC(=O)O[C@@H]7CC[C@@]8(C)[C@@H]9CC[C@H]%10[C@@](C)(CC[C@@H]%11C(C)(C)[C@H](OC)CC[C@]%11%10C)CC9=CC[C@@H]8C7(C)C)co6)CC[C@@]5(C)[C@@H]4CC[C@@H]32)C1(C)C | 4.2 µg/mL (≈ 3.44 µM) | 35 | – |
| – | 4 µM | CC1(C)CC[C@]2(C(=O)O)CC[C@]3(C)C(=CC[C@@H]4[C@@]5(C)CC[C@H](O)C(C)(C)[C@@H]5CC[C@]43C)[C@@H]2C1 [OLEANOLIC ACID GLUTARYL HEMI ESTER] | – | – | – |
| 0.02 µg/mL (≈ 0.0748 µM) | – | Cc1cn([C@H]2C[C@H](N=[N+]=[N-])[C@@H](CO)O2)c(=O)[nH]c1=O [ZIDOVUDINE] | > 100 µg/mL | > 5000 | – |
| 23.2 µg/mL (≈ 27.6 µM) | – | CO[C@H]1CC[C@]2(C)[C@H](CC[C@@]3(C)CC4=CC[C@@H]5C(C)(C)[C@H](OC(=O)CCC(=O)Oc6cc(-c7oc8cc(O)cc(O)c8c(=O)c7O)ccc6O)CC[C@@]5(C)[C@@H]4CC[C@@H]32)C1(C)C | > 100 µg/mL | > 5000 | – |
| > 100 µg/mL | – | CO[C@H]1CC[C@]2(C)[C@H](CC[C@@]3(C)CC4=CC[C@@H]5C(C)(C)[C@H](O)CC[C@@]5(C)[C@@H]4CC[C@@H]32)C1(C)C | > 100 µg/mL | – | – |
